Source: ChEMBL document CHEMBL4152262, “Design, synthesis and evaluation of novel multi-target-directed ligands for treatment of Alzheimer's disease based on coumarin and lipoic acid scaffolds” (Eur J Med Chem, 2018)

What was measured:
[1] = target: Amyloid-beta precursor protein (Homo sapiens) (UniProt P05067); assay: Inhibition of amyloid beta (1 to 42) (unknown origin) self-induced aggregation at 100 uM incubated for 48 hrs by thioflavin-T fluorescence assay relative to control
PC-12 [2] = assay: Neuroprotection against H2O2-induced cell death in rat PC12 cells assessed as cell viability at 0.1 uM preincubated for 3 hrs followed by H2O2 stimulation measured after 2 hrs by MTT assay (reference value: 25.2 to 41.8%); format: functional; conditions: read-out: Activity
PC-12 [3] = assay: Neuroprotection against H2O2-induced cell death in rat PC12 cells assessed as cell viability at 1 uM preincubated for 3 hrs followed by H2O2 stimulation measured after 2 hrs by MTT assay (reference value: 25.2 to 41.8%); format: functional; conditions: read-out: Activity
PC-12 [4] = assay: Neuroprotection against H2O2-induced cell death in rat PC12 cells assessed as cell viability at 5 uM preincubated for 3 hrs followed by H2O2 stimulation measured after 2 hrs by MTT assay (reference value: 25.2 to 41.8%); format: functional; conditions: read-out: Activity
PC-12 [5] = assay: Neuroprotection against H2O2-induced cell death in rat PC12 cells assessed as cell viability at 10 uM preincubated for 3 hrs followed by H2O2 stimulation measured after 2 hrs by MTT assay (reference value: 25.2 to 41.8%); format: functional; conditions: read-out: Activity
PC-12 [6] = assay: Neuroprotection against H2O2-induced cell death in rat PC12 cells assessed as cell viability at 20 uM preincubated for 3 hrs followed by H2O2 stimulation measured after 2 hrs by MTT assay (reference value: 25.2 to 41.8%); format: functional; conditions: read-out: Activity
PC-12 [7] = assay: Neuroprotection against H2O2-induced cell death in rat PC12 cells assessed as cell viability at 50 uM preincubated for 3 hrs followed by H2O2 stimulation measured after 2 hrs by MTT assay (reference value: 25.2 to 41.8%); format: functional; conditions: read-out: Activity
PC-12 [8] = assay: Neuroprotection against H2O2-induced cell death in rat PC12 cells assessed as increase in cell viability preincubated for 3 hrs followed by H2O2 stimulation measured after 2 hrs by MTT assay; format: functional, cell-based
Acetylcholinesterase = Acetylcholinesterase (Electrophorus electricus, UniProt O42275); assay: Inhibition of electric eel AChE using acetylthiocholine iodide as substrate pretreated for 5 mins followed by substrate addition by Ellman's method
Chain of Acetylcholinesterase (O42275 whole entry): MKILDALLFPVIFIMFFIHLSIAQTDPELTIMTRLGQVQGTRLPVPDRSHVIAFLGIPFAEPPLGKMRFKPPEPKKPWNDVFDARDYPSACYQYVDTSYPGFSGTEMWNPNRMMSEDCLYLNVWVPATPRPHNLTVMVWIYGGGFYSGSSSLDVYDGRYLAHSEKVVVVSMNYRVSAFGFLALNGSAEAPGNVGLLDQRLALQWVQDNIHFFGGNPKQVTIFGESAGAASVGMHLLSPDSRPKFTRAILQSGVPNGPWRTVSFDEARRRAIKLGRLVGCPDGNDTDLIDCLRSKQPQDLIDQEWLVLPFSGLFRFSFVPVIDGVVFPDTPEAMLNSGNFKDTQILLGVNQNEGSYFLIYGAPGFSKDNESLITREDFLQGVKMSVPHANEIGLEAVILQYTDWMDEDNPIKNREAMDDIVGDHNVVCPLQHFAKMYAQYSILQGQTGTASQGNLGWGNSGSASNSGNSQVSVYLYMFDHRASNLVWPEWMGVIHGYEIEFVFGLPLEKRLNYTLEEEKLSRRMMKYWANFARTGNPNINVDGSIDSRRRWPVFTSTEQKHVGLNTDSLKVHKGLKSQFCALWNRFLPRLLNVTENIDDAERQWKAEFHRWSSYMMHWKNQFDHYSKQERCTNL

Cholinesterase = Cholinesterase (Equus caballus, UniProt P81908); assay: Inhibition of equine serum BuChE using butyrylthiocholine iodide as substrate pretreated for 5 mins followed by substrate addition by Ellman's method
Chain of Cholinesterase (P81908 whole entry): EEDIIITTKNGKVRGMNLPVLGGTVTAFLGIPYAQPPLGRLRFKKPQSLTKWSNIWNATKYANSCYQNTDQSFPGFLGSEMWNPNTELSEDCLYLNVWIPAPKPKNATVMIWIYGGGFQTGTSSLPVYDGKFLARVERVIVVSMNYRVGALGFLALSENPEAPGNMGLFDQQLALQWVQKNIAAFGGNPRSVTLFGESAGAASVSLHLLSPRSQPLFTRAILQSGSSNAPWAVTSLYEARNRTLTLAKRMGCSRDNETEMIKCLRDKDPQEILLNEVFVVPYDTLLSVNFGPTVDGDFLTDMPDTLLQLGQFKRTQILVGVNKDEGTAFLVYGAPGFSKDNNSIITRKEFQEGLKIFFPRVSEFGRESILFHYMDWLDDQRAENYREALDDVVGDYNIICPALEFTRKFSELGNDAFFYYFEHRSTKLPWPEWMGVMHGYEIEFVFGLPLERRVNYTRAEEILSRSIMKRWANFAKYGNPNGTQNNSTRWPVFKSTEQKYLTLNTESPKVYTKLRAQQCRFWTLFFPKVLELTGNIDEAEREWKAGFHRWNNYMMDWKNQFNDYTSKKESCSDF
How it was run: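 Ellman assay with horse serum BuChE (5 IU/mL) in 0.1 M phosphate buffer pH 8.0 with DTNB. Compound was preincubated with enzyme 5 min, then butyrylthiocholine iodide was added. Absorbance read at 412 nm. IC50 from a log concentration vs % inhibition curve; triplicate runs.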

[9] = Inhibition of soybean 15-LOX assessed as reduction in conversion of linoleic acid to 13-hydroperoxylinoleic acid by spectrophotometric method; set-up: species or system Glycine max
How it was run: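 Soybean lipoxygenase type 1-B (final 167 U/mL) with compound (DMSO stock diluted in 0.1 M phosphate buffer pH 8) and linoleic acid (134 mM in ethanol) at room temperature. Formation of 13-hydroperoxylinoleic acid followed spectrophotometrically at 234 nm.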

SH-SY5Y [10] = assay: Neuroprotection against H2O2-induced cell death in human SH-SY5Y cells assessed as cell viability at 50 uM preincubated for 3 hrs followed by H2O2 addition measured after 24 hrs by MTT assay relative to control; format: functional; conditions: read-out: Activity
How it was run: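 SH-SY5Y cells grown in DMEM with 10% FBS, 1% L-glutamine and antibiotics, 5×10^3/well. Compound (10 or 50 µM) for 3 h before 250 µM H2O2, then 24 h incubation. MTT read at 570 nm after DMSO solubilization. Viability as blank-corrected % of untreated control; three independent experiments, mean ± SEM.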

SH-SY5Y [11] = assay: Inhibition of amyloid beta (1 to 42) (unknown origin)-induced cell death in human SH-SY5Y cells assessed as cell viability at 50 uM preincubated for 3 hrs followed by amyloid beta (1 to 42) addition measured after 24 hrs by MTT assay relative to control; format: functional; conditions: read-out: Activity
How it was run: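 SH-SY5Y cells grown in DMEM with 10% FBS, 1% L-glutamine and antibiotics, seeded at 5×10^3/well. Pretreated 3 h with compound (10 or 50 µM), then Aβ1-42 10 µM added for 24 h. MTT, formazan dissolved in DMSO, A570. Viability as blank-corrected % of untreated control; three independent experiments, mean ± SEM.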

PC-12 [12] = assay: Cytotoxicity against rat PC12 cells assessed as effect on cell viability at 1 to 50 uM by MTT assay; format: cell-based; conditions: pc-12, 50 µM
PC-12 [13] = assay: Inhibition of H2O2-induced ROS generation in rat PC12 cells assessed as intracellular ROS level at 50 uM preincubated for 6 hrs followed by H2O2 addition measured after 18 hrs by DCFH-DA staining based fluorimetric method relative to control; format: functional; set-up: scale not given: the % may be the effect or the level left
How it was run: (§1)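 PC12 cells at 1×10^4/well in RPMI with 10% FBS and penicillin/streptomycin, 24 h at 37 °C, 5% CO2. Test samples (1, 5, 10, 50 µM; ≤0.5% DMSO) for 6 h, PBS wash, then H2O2 150 µM for 18 h. Loaded with 10 µM DCFH-DA for 30 min at 37 °C in the dark, washed twice. DCF fluorescence read at ex 485/em 528 nm as % of untreated control. Three independent experiments, mean ± SEM.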

PC-12 [14] = assay: Inhibition of H2O2-induced ROS generation in rat PC12 cells assessed as intracellular ROS level at 10 uM preincubated for 6 hrs followed by H2O2 addition measured after 18 hrs by DCFH-DA staining based fluorimetric method relative to control; format: functional; set-up: scale not given: the % may be the effect or the level left; how it was run: as §1
PC-12 [15] = assay: Inhibition of H2O2-induced ROS generation in rat PC12 cells assessed as intracellular ROS level at 5 uM preincubated for 6 hrs followed by H2O2 addition measured after 18 hrs by DCFH-DA staining based fluorimetric method relative to control; format: functional; set-up: scale not given: the % may be the effect or the level left; how it was run: as §1
PC-12 [16] = assay: Inhibition of H2O2-induced ROS generation in rat PC12 cells assessed as intracellular ROS level at 1 uM preincubated for 6 hrs followed by H2O2 addition measured after 18 hrs by DCFH-DA staining based fluorimetric method relative to control; format: functional; set-up: scale not given: the % may be the effect or the level left; how it was run: as §1
PC-12 [17] = assay: Inhibition of H2O2-induced ROS generation in rat PC12 cells preincubated for 6 hrs followed by H2O2 addition measured after 18 hrs by DCFH-DA staining based fluorimetric method; format: functional, cell-based; how it was run: as §1

Chain of Amyloid-beta precursor protein (Homo sapiens) (P05067 whole entry): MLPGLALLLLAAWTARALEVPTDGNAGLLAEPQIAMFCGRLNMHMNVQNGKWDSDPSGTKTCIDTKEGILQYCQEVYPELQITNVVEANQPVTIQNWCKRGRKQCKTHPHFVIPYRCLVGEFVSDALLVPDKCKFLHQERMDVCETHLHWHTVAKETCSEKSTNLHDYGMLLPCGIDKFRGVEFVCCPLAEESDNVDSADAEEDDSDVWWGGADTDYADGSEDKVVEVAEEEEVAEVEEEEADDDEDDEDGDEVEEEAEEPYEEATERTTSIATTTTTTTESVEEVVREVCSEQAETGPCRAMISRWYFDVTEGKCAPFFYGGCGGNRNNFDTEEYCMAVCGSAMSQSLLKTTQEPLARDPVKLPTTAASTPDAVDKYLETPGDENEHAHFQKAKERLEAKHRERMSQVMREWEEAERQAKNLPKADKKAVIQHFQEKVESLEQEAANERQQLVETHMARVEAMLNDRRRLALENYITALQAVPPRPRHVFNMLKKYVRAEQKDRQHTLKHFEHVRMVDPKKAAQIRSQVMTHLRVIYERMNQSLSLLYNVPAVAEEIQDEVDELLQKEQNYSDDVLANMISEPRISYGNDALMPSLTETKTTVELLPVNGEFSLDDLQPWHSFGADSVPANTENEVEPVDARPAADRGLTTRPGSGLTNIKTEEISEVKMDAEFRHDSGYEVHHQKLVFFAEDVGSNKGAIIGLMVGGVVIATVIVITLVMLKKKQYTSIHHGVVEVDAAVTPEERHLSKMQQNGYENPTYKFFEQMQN

Row | SMILES | inhibition [1] [%] | viability at 0.1 µM (PC-12 [2]) [%] | viability at 1 µM (PC-12 [3]) [%] | viability at 5 µM (PC-12 [4]) [%] | viability at 10 µM (PC-12 [5]) [%] | viability at 20 µM (PC-12 [6]) [%] | viability at 50 µM (PC-12 [7]) [%] | Activity (PC-12 [8]) | IC50 (Acetylcholinesterase) [µM] | IC50 (Cholinesterase) [µM] | IC50 [9] [µM] | viability at 50 µM (SH-SY5Y [10]) [%] | viability at 50 µM (SH-SY5Y [11]) [%] | Activity (PC-12 [12]) | Activity (PC-12 [13]) [%] | Activity (PC-12 [14]) [%] | Activity (PC-12 [15]) [%] | Activity (PC-12 [16]) [%] | inhibition (PC-12 [17])
1 | CO[C@H]1/C=C/O[C@@]2(C)Oc3c(C)c(O)c4c(O)c(c(/C=N/N5CCN(C)CC5)c(O)c4c3C2=O)NC(=O)/C(C)=C\C=C\[C@H](C)[C@H](O)[C@@H](C)[C@@H](O)[C@@H](C)[C@H](OC(C)=O)[C@@H]1C | 27.5 |  |  |  |  |  |  |  |  |  |  |  |  |  |  |  |  |  | 
2 | O=C(CCCCC1CCSS1)NCc1cn(CCCCOc2ccc3ccc(=O)oc3c2)nn1 (centres undefined) |  | 40.5 | 45.9 | 52.8 | 65.1 | 69.8 | 75.8 | Dose-dependent effect | 65.5 | > 100 | > 100 |  |  |  |  |  |  |  | 
3 | Cc1cc(=O)oc2cc(OCCCCCn3cc(CNC(=O)CCCCC4CCSS4)nn3)ccc12 (centres undefined) |  | 45.6 | 56.5 | 61 | 66.3 | 70.3 | 73.7 | Dose-dependent effect | > 100 | > 100 | > 100 |  |  |  |  |  |  |  | 
4 | O=C(CCCCC1CCSS1)NCc1cn(CCCCCOc2ccc3ccc(=O)oc3c2)nn1 (centres undefined) |  | 46.3 | 57.2 | 64.5 | 71.3 | 78.5 | 84.9 | Dose-dependent effect | 70.6 | > 100 | > 100 |  |  |  |  |  |  |  | 
5 | O=C(CCCCC1CCSS1)NCc1cn(CCCOc2ccc3cc(C(=O)O)c(=O)oc3c2)nn1 (centres undefined) |  | 43.4 | 52.1 | 57 | 59.9 | 66.8 | 73.5 | Dose-dependent effect | > 100 | > 100 | > 100 |  |  |  |  |  |  |  | 
6 | O=C(CCCCC1CCSS1)NCc1cn(CCCCOc2ccc3cc(-c4ccc(Cl)c(Cl)c4)c(=O)oc3c2)nn1 (centres undefined) |  | 39.6 | 49.3 | 53.2 | 58.9 | 62.9 | 69.5 | Dose-dependent effect | > 100 | 10.3 | > 100 |  |  |  |  |  |  |  | 
7 | COc1ccc(-c2cc3ccc(OCCCCn4cc(CNC(=O)CCCCC5CCSS5)nn4)cc3oc2=O)cc1OC (centres undefined) |  | 40.7 | 53 | 57.2 | 64 | 68.4 | 71.9 | Dose-dependent effect | > 100 | > 100 | > 100 |  |  |  |  |  |  |  | 
8 | O=C(CCCCC1CCSS1)NCc1cn(CCCOc2ccc3cc(-c4ccc(Cl)c(Cl)c4)c(=O)oc3c2)nn1 (centres undefined) |  | 38.1 | 42.4 | 44.7 | 49.6 | 51.2 | 54.8 | Dose-dependent effect | > 100 | 73.5 | > 100 |  |  |  |  |  |  |  | 
9 | O=C(CCCCC1CCSS1)NCc1cn(CCCCOc2ccc3cc(-c4ccc(Br)cc4)c(=O)oc3c2)nn1 (centres undefined) |  | 34.2 | 37.4 | 40.5 | 42.6 | 45 | 47.6 | Dose-dependent effect | > 100 | > 100 | > 100 |  |  |  |  |  |  |  | 
10 | Cc1cc(=O)oc2cc(OCCCn3cc(CNC(=O)CCCCC4CCSS4)nn3)ccc12 (centres undefined) | 26.6 | 44.8 | 54.5 | 64.6 | 69.4 | 74.3 | 75.4 | Dose-dependent effect | 55 | > 100 | > 100 | 55.6 | 72.9 | Non-Toxic | 49.24 | 122.93 | 131.54 | 118.8 | Dose-dependent effect
11 | O=C(O)CCCCC1CCSS1 (stereo not drawn) [LIPOIC ACID, ALPHA] |  |  |  |  |  |  |  |  |  |  |  |  |  |  | 55.9 | 105.72 | 110.65 | 138.77 | 
12 | O=C(CCCCC1CCSS1)NCc1cn(CCCOc2ccc3ccc(=O)oc3c2)nn1 (centres undefined) |  | 37.8 | 37.2 | 39.2 | 40 | 42.2 | 43.5 | Dose-dependent effect | 66.7 | > 100 | > 100 |  |  |  |  |  |  |  | 
